The test system of assay [1] is T1, Vitamin D3 receptor (Homo sapiens), P11473 [R274L].
T1 sequence (whole entry): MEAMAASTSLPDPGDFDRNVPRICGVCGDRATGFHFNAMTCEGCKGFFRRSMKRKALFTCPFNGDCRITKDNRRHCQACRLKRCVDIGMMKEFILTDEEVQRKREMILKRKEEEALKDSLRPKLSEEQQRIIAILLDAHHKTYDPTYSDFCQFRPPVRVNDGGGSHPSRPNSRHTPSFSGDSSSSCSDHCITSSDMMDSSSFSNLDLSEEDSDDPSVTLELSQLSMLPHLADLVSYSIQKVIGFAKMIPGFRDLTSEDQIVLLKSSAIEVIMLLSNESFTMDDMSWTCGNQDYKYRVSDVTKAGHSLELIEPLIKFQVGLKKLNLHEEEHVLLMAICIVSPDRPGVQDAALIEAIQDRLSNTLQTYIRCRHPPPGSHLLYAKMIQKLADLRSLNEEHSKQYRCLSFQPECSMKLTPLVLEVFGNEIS
Description: Agonist activity at human full length VDR R274L mutant expressed in COS7 cells after 24 rs by luciferase reporter gene assay. Type of assay: cell-based. The conditions noted are these: COS-7. In a few lines:
(§1)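 COS-7 cells grown in DMEM with 5% FCS, seeded at 2 × 10^4 per well. After 24 h, lipofected with mutant full-length hVDR expression plasmid, SPPx3-TK-Luc reporter (three mouse osteopontin VDRE copies) and sea pansy luciferase internal control. Medium changed after 4 h to 5% charcoal-treated FCS. Next day, ligand or ethanol vehicle added for 24 h. Lysate firefly luciferase normalized to the internal control. Triplicate.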

Assay [2] deals with T2, Vitamin D3 receptor (Rattus norvegicus), P13053 [W282R].
T2 sequence (whole entry): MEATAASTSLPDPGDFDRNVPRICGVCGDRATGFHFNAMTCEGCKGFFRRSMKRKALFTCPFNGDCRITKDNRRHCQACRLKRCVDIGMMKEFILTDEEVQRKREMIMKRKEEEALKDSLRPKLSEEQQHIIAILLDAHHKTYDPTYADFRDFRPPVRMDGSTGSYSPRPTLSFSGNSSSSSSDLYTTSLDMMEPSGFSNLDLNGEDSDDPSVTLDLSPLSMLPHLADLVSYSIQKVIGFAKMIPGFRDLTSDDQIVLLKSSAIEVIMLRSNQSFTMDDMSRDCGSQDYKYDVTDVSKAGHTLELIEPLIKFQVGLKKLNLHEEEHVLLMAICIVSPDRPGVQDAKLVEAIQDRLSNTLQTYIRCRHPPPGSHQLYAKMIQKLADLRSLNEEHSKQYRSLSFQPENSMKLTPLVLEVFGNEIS
The conditions noted are these: 5 mM.

Assay [3] addresses T3, Vitamin D3 receptor (Rattus norvegicus) (UniProt P13053).
T3 sequence (whole entry): T2 sequence (whole entry) with R282W
The conditions noted are these: 5 mM.

In assay [4] the test system is T4, Vitamin D3 receptor (Rattus norvegicus), P13053 [R270L].
T4 sequence (whole entry): T2 sequence (whole entry) with R270L, R282W
The conditions noted are these: 5 mM.

Assay [5] has as its target T5, Vitamin D3 receptor (Homo sapiens) (UniProt P11473).
T5 sequence (whole entry): T1 sequence (whole entry) with L274R
Kind of assay: Agonist activity at human full length VDR W282R mutant expressed in COS7 cells after 24 rs by luciferase reporter gene assay. The conditions noted are these: COS-7. The assay is classed as cell-based. In a few lines: as §1
(In general: A reporter such as luciferase makes a cellular process visible.)

In assay [6] the test system is T1, Vitamin D3 receptor (Homo sapiens), P11473 [R274L]. Description: Transactivation of human full length VDR R274L mutant expressed in COS7 cells after 24 rs by luciferase reporter gene assay relative to 1,25(OH)2D3. The assay is classed as cell-based. As to conditions: COS-7. In a few lines:
as §1

Numbering of substitutions follows the chain as printed. “And” between values parts separate entries of the source, which are not always exact repeats. Equal values may be shown once. The source made the active and inactive calls. No cut-off for these calls is given here.

For `C[C@H](CCCC(C)(C)O)[C@H]1CC[C@H]2/C(=C/C=C3/C[C@@H](O)C[C@H](OCCO)C3)CCC[C@]12C`, the outcome in assay [1] was Active. With `C[C@H](CCCC(C)(C)O)[C@H]1CC[C@H]2/C(=C/C=C3/C[C@@H](O)[C@@](C)(O)[C@H](OCCCCO)C3)CCC[C@]12C`, in assay [1], the outcome was inactive.

As for `C[C@H](CCCC(C)(C)O)[C@H]1CC[C@H]2/C(=C/C=C3/C[C@@H](O)C[C@H](OCCCCO)C3)CCC[C@]12C`, the outcome in assay [1] was Active. As to `C[C@H](CCCC(C)(C)O)[C@H]1CC[C@H]2/C(=C/C=C3/C[C@@H](O)[C@@](C)(O)[C@H](OCCCO)C3)CCC[C@]12C`, the outcome in assay [1] was inactive.

As a reminder, the ΔTm is the shift of the melting midpoint relative to a reference. On to `C=C1/C(=C\C=C2/CCC[C@]3(C)[C@@H]([C@H](C)CCCC(C)(C)O)CC[C@@H]23)C[C@@H](O)C[C@@H]1O`, for which the results for the shift in melting temperature (ΔTm) in assay [2], in assay [3] and in assay [4] were 0.1 °C, 8.4 °C and 2.5 °C, respectively. Take `CCCC[C@@H]1CC[C@]2(C)[C@@H]([C@H](C)CCCC(C)(C)O)CC[C@H]2/C1=C/C=C1C[C@@H](O)C[C@H](O)C1`: the outcome in assay [5] was inactive. Same read-out and setting: the same measure for `C[C@H](CCCC(C)(C)O)[C@H]1CC[C@H]2/C(=C/C=C3C[C@@H](O)C(=CCO)[C@H](O)C3)[C@H](CCCO)CC[C@]12C`: “inactive”.

Consider `CCC(O)(CC)CS[C@@H](C)C1=CC[C@H]2/C(=C/C=C3C[C@@H](O)C(=CCO)[C@H](O)C3)CCC[C@]12C`, for which, in assay [6], the fold change (FC) was 130 and 46.

With `C=CC[C@@H]1CC[C@]2(C)[C@@H]([C@H](C)CCCC(C)(C)O)CC[C@H]2/C1=C/C=C1C[C@@H](O)C(=CCO)[C@H](O)C1`, in assay [5], the outcome was inactive. Turning to `C[C@H](CCCC(C)(C)O)[C@H]1CC[C@H]2/C(=C/C=C3/C[C@@H](O)[C@@](C)(O)[C@H](OCCO)C3)CCC[C@]12C`, the outcome in assay [1] was inactive.

Source of the values: ChEMBL document CHEMBL2424653, “Crystal structures of hereditary vitamin D-resistant rickets-associated vitamin D receptor mutants R270L and W282R bound to 1,25-dihydroxyvitamin D3 and synthetic ligands” (J Med Chem, 2013).
